Test results reported in ChEMBL document CHEMBL4622842, “Optimization and biological evaluation of imidazopyridine derivatives as a novel scaffold for γ-secretase modulators with oral efficacy against cognitive deficits in Alzheimer's disease model mice” (Bioorg Med Chem, 2020).
Active and inactive are the calls of the source. No cut-off for these calls is given here.

How the values were obtained:
[1] = Intrinsic clearance in rat liver microsomes at 0.2 uM incubated upto 45 mins by LC/MS-MS analysis; type: ADME, Microsome; conditions: for CLint scaled at 0.2 µM: liver microsomes
How it was run: (§1)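 Test compound at 0.2 μM incubated at 37 °C with pooled rat or mouse liver microsomes (0.2 mg protein/mL), 1 mM NADPH and 0.1 mM EDTA in 100 mM Na+-K+ phosphate, pH 7.4. Samples taken at 0, 15, 30 and 45 min; compound/internal-standard peak areas measured by LC-MS/MS to calculate CLint (mL/min/kg). Mean of duplicate experiments.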

[2] = target: Gamma-secretase; assay: Inhibition of gamma-secretase in human SK-N-BE cells assessed as decrease in amyloid beta 42 production treated for 6 hrs by ELISA; type: cell-based
How it was run: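 SK-N-BE(2) human neuroblastoma cells grown in RPMI1640 with 10% FBS and penicillin/streptomycin, plated in 96-well plates overnight, then exposed to a range of drug concentrations in 0.5% DMSO for 6 h. Medium Aβ1-42 was measured by sandwich ELISA (44A3 capture, biotin-82E1 detection, streptavidin-HRP, TMB). Total Aβ was measured by ELISA kit. Mean of two wells.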

[3] = tested on: Rattus norvegicus; assay: Reduction in amyloid beta 42 production in Sprague-Dawley rat brain at 30 mg/kg, po measured after 3 to 4 hrs by ELISA relative to control; type: functional
How it was run: (§2)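 Nonfasted 6-week-old male SD rats (n = 4 or 5) given a single oral dose of 10 or 30 mg/kg in 0.5% (w/v) methylcellulose. Blood and brain were taken under isoflurane 3 h post-dose (4 h for some entries). Hippocampus was sonicated in 10 volumes of TBS pH 7.4 with protease inhibitors and spun at 100,000g, 4 °C, 1 h. Aβx-42 in supernatant and plasma measured by ELISA; Student's t-test vs vehicle.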

[4] = tested on: Rattus norvegicus; assay: Reduction in amyloid beta 42 production in Sprague-Dawley rat plasma at 30 mg/kg, po measured after 3 to 4 hrs by ELISA relative to control; type: functional; how it was run: as §2
[5] = Drug concentration in plasma of Sprague-Dawley rat at 10 mg/kg, po measured after 3 hrs by LC/MS-MS analysis; type: ADME, organism-based
How it was run: (§3)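 Nonfasted 6-week-old male SD rats (n = 2 or 3) received a single oral dose of 10 or 30 mg/kg as a suspension in 0.5% (w/v) methylcellulose. Plasma and brain were sampled 3 h post-dose, proteins were precipitated with acetonitrile, and drug was quantified by LC-MS/MS. Values are the mean of two or three rats. The brain/plasma ratio was taken from these concentrations.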

[6] = target: T1, CYP3A4 (Homo sapiens, UniProt P08684); assay: Inhibition of CYP3A4 in human liver microsome assessed as enzyme residual activity pre-incubated for 30 min followed by midazolam addition incubated for 20 mins by LC-MS/MS analysis relative to control; type: ADME; conditions: liver microsomes, probe midazolam, read-out: INH
T1 sequence (P08684 whole entry): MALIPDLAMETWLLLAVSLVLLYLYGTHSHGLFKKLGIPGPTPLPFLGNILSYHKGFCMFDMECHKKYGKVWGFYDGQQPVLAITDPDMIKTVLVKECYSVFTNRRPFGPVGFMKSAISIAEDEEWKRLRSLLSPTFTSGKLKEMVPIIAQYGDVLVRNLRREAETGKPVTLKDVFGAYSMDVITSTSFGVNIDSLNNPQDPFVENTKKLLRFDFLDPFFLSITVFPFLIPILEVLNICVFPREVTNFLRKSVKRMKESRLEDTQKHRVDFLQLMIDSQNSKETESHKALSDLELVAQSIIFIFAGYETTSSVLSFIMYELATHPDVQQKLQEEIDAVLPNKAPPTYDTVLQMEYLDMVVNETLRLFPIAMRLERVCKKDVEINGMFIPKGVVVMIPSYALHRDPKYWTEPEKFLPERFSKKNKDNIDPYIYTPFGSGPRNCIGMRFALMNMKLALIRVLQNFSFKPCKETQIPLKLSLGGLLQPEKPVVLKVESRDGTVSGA
How it was run: (§4)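 Human liver microsomes at 0.1 mg protein/mL with 1 mM NADPH, 0.1 mM EDTA, 100 mM Na+-K+ phosphate pH 7.4 and 5 μM test compound, preincubated 0 or 30 min at 37 °C. Started with 1.5 μM midazolam, run 20 min, stopped with 80% acetonitrile containing internal standard. Peak-area ratios with compound vs without gave residual activity; mean of duplicates.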

[7] = Ratio of drug concentration in brain to blood of Sprague-Dawley rat at 10 mg/kg, po measured after 3 hrs by LC/MS-MS analysis; type: ADME, organism-based; conditions: brain and blood; how it was run: as §3
[8] = target: Cytochrome P450 2C19 (Homo sapiens, UniProt P33261); assay: Inhibition of human recombinant CYP2C19 assessed as reduction in metabolite formation using CEC as substrate incubated for 20 mins by fluorescence assay; type: ADME
Chain of Cytochrome P450 2C19 (P33261 whole entry): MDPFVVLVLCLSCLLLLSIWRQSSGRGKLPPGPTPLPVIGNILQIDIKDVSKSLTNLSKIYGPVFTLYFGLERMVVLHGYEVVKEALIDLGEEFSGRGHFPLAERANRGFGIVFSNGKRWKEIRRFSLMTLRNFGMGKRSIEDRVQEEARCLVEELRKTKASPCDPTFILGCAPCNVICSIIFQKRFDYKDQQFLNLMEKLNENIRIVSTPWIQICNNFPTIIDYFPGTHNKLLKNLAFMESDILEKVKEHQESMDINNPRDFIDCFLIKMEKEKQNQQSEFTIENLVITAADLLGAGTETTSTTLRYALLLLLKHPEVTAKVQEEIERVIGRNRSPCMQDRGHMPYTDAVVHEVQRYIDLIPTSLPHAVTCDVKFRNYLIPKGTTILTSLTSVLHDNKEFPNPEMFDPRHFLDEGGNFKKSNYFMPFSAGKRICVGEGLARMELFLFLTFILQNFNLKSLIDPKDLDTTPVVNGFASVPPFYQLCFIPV
How it was run: (§5)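 Recombinant human CYP with co-factors, fluorogenic substrate, potassium phosphate buffer pH 7.4 and test compound at 0.31–20 μM, incubated at 37 °C. Substrates and incubation times: CYP1A2, 5 μM CEC, 20 min; CYP2C9, 75 μM MFC, 30 min; CYP2C19, 25 μM CEC, 20 min; CYP2D6, AMMC, 20 min. Stopped with Tris base/acetonitrile; metabolite read by fluorescence. IC50 is the mean of duplicates.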

[9] = Drug concentration in plasma of Sprague-Dawley rat at 30 mg/kg, po measured after 3 hrs by LC/MS-MS analysis; type: ADME, organism-based; how it was run: as §3
[10] = tested on: Rattus norvegicus; assay: Reduction in amyloid beta 42 production in Sprague-Dawley rat brain at 10 mg/kg, po measured after 3 to 4 hrs by ELISA relative to control; type: functional; how it was run: as §2
[11] = tested on: Rattus norvegicus; assay: Reduction in amyloid beta 42 production in Sprague-Dawley rat plasma at 10 mg/kg, po measured after 3 to 4 hrs by ELISA relative to control; type: functional; how it was run: as §2
[12] = target: Cytochrome P450 2C9 (Homo sapiens, UniProt P11712); assay: Inhibition of human recombinant CYP2C9 assessed as reduction in metabolite formation using MFC as substrate incubated for 30 mins by fluorescence assay; type: ADME; how it was run: as §5
Chain of Cytochrome P450 2C9 (P11712 whole entry): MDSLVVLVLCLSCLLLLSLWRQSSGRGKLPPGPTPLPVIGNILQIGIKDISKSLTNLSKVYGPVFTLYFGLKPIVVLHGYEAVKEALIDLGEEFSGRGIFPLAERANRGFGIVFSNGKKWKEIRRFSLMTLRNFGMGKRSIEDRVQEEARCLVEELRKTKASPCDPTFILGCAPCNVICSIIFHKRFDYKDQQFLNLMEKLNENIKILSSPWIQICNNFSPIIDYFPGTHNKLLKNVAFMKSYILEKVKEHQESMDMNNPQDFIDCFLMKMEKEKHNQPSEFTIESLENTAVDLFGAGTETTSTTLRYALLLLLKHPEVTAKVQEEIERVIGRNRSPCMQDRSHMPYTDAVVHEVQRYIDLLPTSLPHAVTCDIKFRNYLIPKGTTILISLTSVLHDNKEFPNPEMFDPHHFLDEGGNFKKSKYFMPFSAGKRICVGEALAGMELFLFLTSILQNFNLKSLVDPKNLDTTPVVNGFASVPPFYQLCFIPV

[13] = target: T1, CYP3A4; assay: Inhibition of CYP3A4 in human liver microsome assessed as enzyme residual activity pre-incubated for 0 min followed by midazolam addition incubated for 20 mins by LC-MS/MS analysis relative to control; type: ADME; conditions: liver microsomes, probe midazolam, read-out: INH; how it was run: as §4
[14] = Ratio of drug concentration in plasma of Sprague-Dawley rat at 10 mg/kg, po to IC50 of gamma-secretase in human SK-N-BE cells; type: ADME, organism-based; conditions: in vivo
[15] = Drug concentration in brain of Sprague-Dawley rat at 30 mg/kg, po measured after 3 hrs by LC/MS-MS analysis; type: ADME, organism-based; conditions: in vivo; how it was run: as §3
[16] = target: T2, Cytochrome P450 1A2 (Homo sapiens, UniProt P05177); assay: Inhibition of human recombinant CYP1A2 assessed as reduction in metabolite formation using CEC as substrate incubated for 20 mins by fluorescence assay; type: ADME; how it was run: as §5
T2 sequence (P05177 whole entry): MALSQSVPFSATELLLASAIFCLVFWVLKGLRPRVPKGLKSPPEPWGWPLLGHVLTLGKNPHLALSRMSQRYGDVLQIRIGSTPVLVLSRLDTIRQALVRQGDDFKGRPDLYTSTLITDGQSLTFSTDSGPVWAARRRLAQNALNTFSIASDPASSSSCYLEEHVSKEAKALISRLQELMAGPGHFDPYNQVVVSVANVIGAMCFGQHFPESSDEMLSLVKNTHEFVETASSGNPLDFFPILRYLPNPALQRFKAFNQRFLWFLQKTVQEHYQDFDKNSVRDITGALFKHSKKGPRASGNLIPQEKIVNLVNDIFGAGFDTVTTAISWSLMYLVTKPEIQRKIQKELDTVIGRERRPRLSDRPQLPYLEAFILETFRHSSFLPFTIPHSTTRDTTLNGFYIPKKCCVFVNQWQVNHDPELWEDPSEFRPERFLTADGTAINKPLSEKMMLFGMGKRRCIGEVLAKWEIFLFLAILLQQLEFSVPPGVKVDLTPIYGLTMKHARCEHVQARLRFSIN

[17] = Ratio of drug concentration in plasma of Sprague-Dawley rat at 30 mg/kg, po to IC50 of gamma-secretase in human SK-N-BE cells; type: ADME, organism-based; conditions: in vivo
[18] = tested on: Mus musculus; assay: Antialzheimer activity in transgenic Tg2576 mouse assessed as improvement of spatial memory impairment at 2 and 6 mg/kg, po administered daily for 8 weeks measured after 3 hrs on day 8 by Y-maze test; type: functional, organism-based; conditions: in the assay text read “8 days” for “8 weeks”
How it was run: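 Female Tg2576 mice, 6 months old, nonfasted (n = 5 or 6), dosed orally once daily for 8 days at 0.6, 2.0, 6.0 or 20 mg/kg as a suspension in 0.5% methyl cellulose. Three hours after the day-8 dose, each mouse started at the end of one arm of a three-arm Y-maze and explored freely for 8 min. Spontaneous alternation was scored; animals with <10 total arm entries were excluded. Student's t-test vs vehicle.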

[19] = Drug concentration in brain of Sprague-Dawley rat at 10 mg/kg, po measured after 3 hrs by LC/MS-MS analysis; type: ADME, organism-based; conditions: in vivo; how it was run: as §3
[20] = Ratio of drug concentration in brain of Sprague-Dawley rat at 30 mg/kg, po to IC50 of gamma-secretase in human SK-N-BE cells; type: ADME, organism-based; conditions: in vivo
[21] = Ratio of drug concentration in brain of Sprague-Dawley rat at 10 mg/kg, po to IC50 of gamma-secretase in human SK-N-BE cells; type: ADME, organism-based; conditions: in vivo
[22] = target: Cytochrome P450 2D6 (Homo sapiens, UniProt P10635); assay: Inhibition of human recombinant CYP2D6 assessed as reduction in metabolite formation using AMMC as substrate incubated for 20 mins by fluorescence assay; type: ADME; how it was run: as §5
Chain of Cytochrome P450 2D6 (P10635 whole entry): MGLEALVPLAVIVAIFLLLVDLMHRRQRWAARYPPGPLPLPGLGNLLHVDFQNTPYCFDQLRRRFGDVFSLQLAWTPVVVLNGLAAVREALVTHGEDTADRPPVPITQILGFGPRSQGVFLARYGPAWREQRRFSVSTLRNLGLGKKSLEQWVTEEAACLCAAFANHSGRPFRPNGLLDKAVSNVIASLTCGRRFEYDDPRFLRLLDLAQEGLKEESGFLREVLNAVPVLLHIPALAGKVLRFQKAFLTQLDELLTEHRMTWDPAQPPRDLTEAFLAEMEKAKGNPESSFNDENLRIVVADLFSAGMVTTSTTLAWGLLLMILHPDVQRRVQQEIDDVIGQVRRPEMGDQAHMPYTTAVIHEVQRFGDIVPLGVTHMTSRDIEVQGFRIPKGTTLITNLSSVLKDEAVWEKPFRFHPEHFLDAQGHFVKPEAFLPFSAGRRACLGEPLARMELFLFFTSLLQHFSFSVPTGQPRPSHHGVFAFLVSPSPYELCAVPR

[23] = Ratio of drug concentration in brain to blood of Sprague-Dawley rat at 30 mg/kg, po measured after 3 hrs by LC/MS-MS analysis; type: ADME, organism-based; conditions: brain and blood; how it was run: as §3
[24] = Intrinsic clearance in mouse liver microsomes at 0.2 uM incubated upto 45 mins by LC/MS-MS analysis; type: ADME, Microsome; how it was run: as §1

Row | Structure (SMILES) | CLint scaled at 0.2 µM [1] | IC50 [2] | inhibition in vivo at 30 mg/kg [3] | inhibition in vivo at 30 mg/kg [4] | further results
1 | CCNC(=O)c1ccc(-c2c(C)nc3c(OCc4ccc(-c5ccccc5F)cc4)cccn23)cn1 | > 1000 mL/min/kg | 0.22 µM |  |  | 
2 | CNC(=O)c1ccc(-c2c(C)nc3c(OCc4ccc(-c5ccc(F)cc5)cc4F)cccn23)cn1.Cl | 115 mL/min/kg | 0.029 µM | 42% | 77% | concentration at 3 h [5]: 5.7 µM; activity at 20 min [6]: 104%; Kp at 3 h [7]: 0.27; IC50 [8]: > 10 µM; concentration at 3 h [9]: 16 µM; inhibition in vivo at 10 mg/kg [10]: 23%; inhibition in vivo at 10 mg/kg [11]: 63%; IC50 [12]: > 10 µM; activity at 20 min [13]: 109%; Ratio [14]: 196; Ct [15]: 3.5 nmol/g; IC50 [16]: > 10 µM; Ratio [17]: 561; Activity [18]: Active; Ct [19]: 1.5 nmol/g; Ratio [20]: 121; Ratio [21]: 51; IC50 [22]: > 10 µM; Kp at 3 h [23]: 0.23
3 | CCn1c(=O)c2ccc(-c3c(C)nc4c(OCc5ccc(-c6ccc(F)cc6)cc5)cccn34)cc2n1C |  | > 2 µM |  |  | 
4 | CCNC(=O)c1ccc(-c2c(C)nc3c(OCc4ccc(-c5cccc(C(F)(F)F)c5)cc4)cccn23)cn1 | 38 mL/min/kg | 0.061 µM | 15% | 62% | 
5 | CCNC(=O)c1ccc(-c2c(C)nc3c(OCc4ccc(-c5ccc(C(F)(F)F)cc5)cc4)cccn23)cn1.Cl |  | 0.21 µM | 4% | 40% | CLH ([1]; microsomes, 0.75 h, 0.2 µM): Stable
6 | CCn1sc2cc(-c3c(C)nc4c(OCc5ccc(-c6ccc(F)cc6)cc5)cccn34)ccc2c1=O |  | > 2 µM |  |  | 
7 | CCNC(=O)c1ccc(-c2c(C)nc3c(OCc4ccc(-c5ccccc5C(F)(F)F)cc4)cccn23)cn1 | 790 mL/min/kg | 0.18 µM |  |  | 
8 | CCNC(=O)c1ccc(-c2c(C)nc3c(OCc4ccc(-c5ccc(F)cc5)cc4)cccn23)cn1 | 221 mL/min/kg | 0.075 µM | 22% | 43% | 
9 | Cc1nc2c(OCc3ccc(-c4ccc(F)cc4)cc3)cccn2c1-c1ccc2c(=O)n(C)oc2c1.Cl | 167 mL/min/kg | 0.069 µM | 29% | 81% | concentration at 3 h [9]: 21 µM; Ct [15]: 5.6 nmol/g; Ratio [17]: 304; Ratio [20]: 81; Kp at 3 h [23]: 0.27
10 | CCN1Cc2cc(-c3c(C)nc4c(OCc5ccc(-c6ccc(F)cc6)cc5)cccn34)ccc2C1=O | 345 mL/min/kg | 0.092 µM | 10% | 59% | 
11 | CCn1oc2cc(-c3c(C)nc4c(OCc5ccc(-c6ccc(F)cc6)cc5)cccn34)ccc2c1=O | 214 mL/min/kg | 0.09 µM | 20% | 63% | 
12 | CNC(=O)c1ccc(-c2c(C)nc3c(OCc4ccc(-c5ccc(F)cc5)cc4)cccn23)cn1.Cl | 147 mL/min/kg | 0.037 µM | 40% | 68% | concentration at 3 h [9]: 17 µM; Ct [15]: 7.1 nmol/g; Ratio [17]: 446; Ratio [20]: 193; Kp at 3 h [23]: 0.44
13 | CCn1[nH]c2cc(-c3c(C)nc4c(OCc5ccc(-c6ccc(F)cc6)cc5)cccn34)ccc2c1=O |  | 0.39 µM |  |  | 
14 | CCNC(=O)c1ccc(-c2c(C)nc3c(OCc4ccc(-c5ccccc5)cc4)cccn23)cn1.Cl | 835 mL/min/kg |  | 13% | 28% | concentration at 3 h [9]: 6.8 µM; CLint scaled at 0.2 µM [24]: 227 mL/min/kg; Ct [15]: 2.1 nmol/g; Ratio [17]: 75; Ratio [20]: 23; Kp at 3 h [23]: 0.3
15 | CCNC(=O)c1ccc(-c2c(C)nc3c(OCc4ccc(-c5cccc(F)c5)cc4)cccn23)cn1 | 307 mL/min/kg | 0.099 µM | 22% | 42% | 
